# Rows were chosen to be rich in hits. Some 2.3% of all compounds tested hit in one or more screens of this group.
# OXTR ag: human OXTR agonists, primary screen, fluorescence, CHO-OTR cells, Fluo-8 calcium. Oxytocin receptor (Homo sapiens), P30559. Fluo-8 calcium fluorescence; normalized: DMSO 0%, oxytocin 100%. activation, % at 3 µM. 320,000 compounds, 0.32% hits. AID 2435, 2010;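 active = activation above the mean of all tested compounds plus 3 SD, cutoff set per screening run, cut at about 20% in these data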;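 also: peak over basal fluorescence ratio from a 100 s FLIPR kinetic read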
# Target sequence (P30559 whole entry, looked up): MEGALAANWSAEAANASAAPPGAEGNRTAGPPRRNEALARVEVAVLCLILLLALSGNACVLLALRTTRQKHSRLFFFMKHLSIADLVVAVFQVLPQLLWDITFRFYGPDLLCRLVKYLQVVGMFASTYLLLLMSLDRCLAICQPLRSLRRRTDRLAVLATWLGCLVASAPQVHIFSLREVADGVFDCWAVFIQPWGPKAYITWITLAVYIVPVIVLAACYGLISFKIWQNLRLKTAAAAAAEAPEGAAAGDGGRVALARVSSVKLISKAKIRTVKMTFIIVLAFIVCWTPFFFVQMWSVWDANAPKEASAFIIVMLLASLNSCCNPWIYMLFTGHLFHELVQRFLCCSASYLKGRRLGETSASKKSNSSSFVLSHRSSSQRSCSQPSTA
# V1R ag counter: agonists of human V1a receptor, primary screen, counter-screen for OXTR agonist project, fluorescence, CHO-V1R cells. AID 2797, 2010. activation, % at 3 µM. 320,000 compounds, 0.25% hits. Fluo-8 calcium fluorescence, agonist mode; 0% DMSO, 100% 3 nM vasopressin. Vasopressin V1a receptor (Homo sapiens), P37288;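 active = activation above the mean activation of all tested compounds plus 3 SD, per screening run, cut at about 20% in these data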;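 also: signal is peak over basal fluorescence ratio across a 100 second FLIPR read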
# OXTR potentiator: human OXTR potentiators, primary screen, fluorescence, CHO-OTR cells, Fluo-8 calcium; Fluo-8 calcium fluorescence, potentiator mode; 0% = oxytocin EC15, 100% = EC100; activation, % at 3 µM; 320,000 compounds, 0.061% hits;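 active = activation above that plate's cutoff, the mean activation of tested compounds plus 3 SD, cut at about 6.6% in these data, passing the limit was not always enough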;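 also: 100% uses oxytocin at 75 nM as the full agonist control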
#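 assay system = CHO-OTR cells, human receptor | schedule = compound 6 min at room temperature before oxytocin, 100 s read | detection = Fluo-8 intracellular calcium fluorescence, ex 470-495, em 515-575 nm | evaluation = normalized max/min fluorescence ratio, % activation | control set = EC15 oxytocin alone as 0%, 75 nM oxytocin (EC100) as 100%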
# TAAR1 antagonist: human TAAR1 antagonists, primary screen, Fluo-8 calcium fluorescence, CHO RD-HGA16 cells; Trace amine-associated receptor 1 (Homo sapiens), Q96RJ0; antagonist; inhibition, % at 3 µM; 360,000 compounds, 1.5% hits;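 active = inhibition above a per-plate cutoff, the mean inhibition of test compounds on that plate plus 3 SD, cut at about 49% in these data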;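 also: 0% = DMSO plus EC80 beta-PEA response and 100% = DMSO alone without agonist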
#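 Test system – hTAAR1-expressing CHO RD-HGA16 cells, Gα16-coupled · Reagent – β-PEA at EC80 concentration, post-compound challenge · Compound dosing – 3 µM, single point · Timing – 140 s kinetic read after compound, 140 s after agonist · Detection – Fluo-8 intracellular calcium dye fluorescence, real-time kinetic reads · Control set – DMSO and EC80 PEA controls · Repeats – n of 1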
# TAAR1 agonist: human TAAR1 agonists, primary screen, Fluo-8 calcium fluorescence, CHO RD-HGA16 cells; Trace amine-associated receptor 1 (Homo sapiens), Q96RJ0; vehicle wells 0%, saturating PEA agonist 100%; activation, % at 3 µM; 360,000 compounds, 0.99% hits;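 active = activation above the mean activation of all test compounds in the run plus 3 SD, cut at about 38% in these data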
#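 System: CHO-derived RD-HGA16 cells with stable Gα16 and human TAAR1. Times: 17-24 h plating, Fluo-8 75 min 37 °C, 30 min RT. Measured by: calcium-sensitive Fluo-8 signal, excitation 470-495, emission 515-575 nm. Read-out basis: % activation relative to PEA EC100 response. Control set: DMSO and PEA EC100. Repeats: no replicates (n 1).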
# * hit, by the source's call; · = not tested or not shown.
SMILES,OXTR ag,V1R ag counter,OXTR potentiator,TAAR1 antagonist,TAAR1 agonist
O=C(COc1ccccc1)NC(=S)Nc1cccc2c(O)cccc12,·,·,·,12,42*
COc1cc(C(=O)OCC(=O)N2c3ccccc3NC(=O)C2(C)C)ccc1OCC(C)C,-1,-1,-14,67*,14
O=C1c2cccc3c(N4CCCCC4)ccc(c23)C(=O)N1c1ccc(O)cc1,22*,23*,-17,41,59*
CCOC(=O)NCc1ccc(S(=O)(=O)Nc2ccc(C)cc2)cc1,14,10,-20,-1,44*
O=C1c2ccccc2-c2onc3ccc(NCc4ccco4)c1c23,58*,35*,-31,·,·
Cc1cc(C(=O)CSc2nc3ccccc3[nH]2)c(C)n1CC1CCCO1 (centres undefined),15,11,-13,72*,32
COc1ccc(-c2sc(Nc3ccccc3)n[n+]2-c2ccc(F)cc2)c(OC)c1OC,0,0,-2,-16,28
COc1ccc(OC)c(-c2cc(C(=O)N/N=C/c3ccc(F)cc3)c3ccccc3n2)c1,-1,0,-4,-18,2
COc1ccc(CCNC(=O)CCN2C(=O)[C@@H]3Cc4ccccc4CN3C2=O)cc1OC,5,4,-13,50*,16
Cn1cncc1C#Cc1ccc2cc(C(C)(C)O)oc(=O)c2c1,2,0,0,-5,8
COc1cc(/C=C2\COC/C(=C\c3cc(OC)c(OC)c(OC)c3)C2=O)cc(OC)c1OC,·,·,·,53*,6
Cc1occc1C(=O)Nc1cc(C(C)(C)C)on1,-1,-1,5,18,1
Cc1ccc(C)c(-n2sc3ccc(F)cc3c2=O)c1,17,9,-8,51*,45*
CC1=C(C(=O)Nc2ccc(C)cc2)C(c2ccco2)NC(=O)N1 (centres undefined),0,0,-8,-6,2
Cc1ccc(C(=O)NC(=S)Nc2cc(C(F)(F)F)ccc2Cl)cc1,0,0,-5,22,7
CCOC(=O)c1[nH]c(C)c(/C(O)=C2\C(=O)C(=O)N(CCN3CCOCC3)C2c2cccs2)c1C (centres undefined),1,3,-1,-4,2
C[C@@H](C(=O)NCc1ccccc1)[C@H]1C[C@]1(C)[C@H](NC(=O)OCc1ccccc1)c1ccccc1,-1,0,-24,62*,13
COc1ccc(NC(=O)CN(C)C(=O)CC2CCCC2)cc1,0,0,6,-25,4
CC(C)(C)C(=O)NCCCc1nc2ccccc2n1CCCOc1ccc(Cl)cc1,9,8,-8,66*,19
Nc1c(C(=O)NCC2CCCO2)c2nc3ccccc3nc2n1-c1ccccc1 (centres undefined),8,5,-15,50*,27
C=C1C(=O)C=C2CN(C(=O)c3ccccc3)[C@@](Cc3ccc(F)cc3)(C(=O)OC)[C@@H]12,69*,81*,-17,·,·
CN(CC(=O)Nc1ccc(OC(F)(F)F)cc1)C1CCCCC1,0,-1,1,-13,14
COc1ccc(C(=O)Nc2cccc(-c3nnc(-c4ccco4)o3)c2)cc1,-2,-1,-7,39,18
COC(=O)C1C/C(=N\NS(=O)(=O)c2ccc(C)cc2)c2sccc2C1 (centres undefined),-2,0,1,-11,0
Cc1ccccc1S(=O)Cc1ccc(C(=O)NC2CC2)o1 (centres undefined),0,0,-4,-19,2
SMILES,OXTR ag,V1R ag counter,OXTR potentiator,TAAR1 antagonist,TAAR1 agonist
O=C(CSC1=NS(=O)(=O)c2cc(F)ccc2N1)Nc1ccccc1,0,0,-8,-29,1
Cc1[nH]c2ccc(F)cc2c1CCN1C(=O)OC(C)(C)C1(C)O (centres undefined),2,2,-1,-8,-2
CCOC(=O)Cc1csc(NC(=O)CSc2ncnc3c2cnn3-c2ccccc2Cl)n1,·,·,·,62*,23
CCCCOC(=O)CSCC(=O)N1N=C(c2cccs2)CC1c1ccc(F)cc1 (centres undefined),-2,1,-1,4,3
Cn1nc(CC(=O)Nc2ncc(Br)s2)c2ccccc2c1=O,12,8,-21,29,44*
COC(=O)c1ccc(CNC(=O)c2ccc(S(=O)(=O)N(C)c3ccccc3OC)cc2)cc1,7,11,-9,57*,21
CCCCN1C(=O)C(CC(=O)NCCc2ccccn2)CC(C(=O)N(C)C)=C1C (centres undefined),·,·,·,-15,22
COc1ccc(OC)c(-c2cc(C3CCN(c4cc(Cl)nc(N)n4)CC3)[nH]n2)c1,12,15,-8,56*,23
O=C(NNC(=O)c1csc(-c2cnccc2C(F)(F)F)n1)c1ccc(C(F)(F)F)cc1,-1,3,1,-4,2
O=C1CSC(=S)N1/N=C/c1cc(Br)c(O)c(Br)c1,158*,140*,-16,·,·
Cc1ccc(NC(=O)c2ccc3[nH]c(=O)c(=O)[nH]c3c2)nc1,0,0,-2,0,1
COc1cc(C(=O)NC(=S)N2CCN(C)CC2)cc(OC)c1OC,1,1,4,-12,0
O=C1N=c2ccccc2=C1c1sc(=S)n(NC(=O)c2cccc(O)c2)c1O,·,·,·,51*,18
COc1ccc(OC)c(/C=N/Nc2cc(C)nc(N3CCOCC3)n2)c1,-2,-1,-4,19,3
CC(C)(C)C(=O)Nc1ccccc1C(=O)Nc1cc(Cl)ccc1Cl,0,-1,-3,27,54*
COC(=O)c1ccc(/C=C(\C#N)c2nc3ccccc3s2)cc1,30*,24*,-9,5,5
O=C(Cc1ccc(Cl)cc1)Nc1ccc(Br)cc1,-2,-1,-7,32,40*
N#C/C(=C/c1ccc(-c2ccc(S(N)(=O)=O)cc2)o1)c1nc2ccccc2s1,38*,51*,-10,25,20
COCCN(C(=O)CCC(=O)Nc1cc(C)on1)C(C(=O)NC(C)(C)C)c1ccccc1Cl (centres undefined),0,1,5,-12,-2
CC(C)N1CCN(c2ccc(OCC3COC(Cn4cncn4)(c4ccc(Cl)cc4Cl)O3)cc2)CC1 (centres undefined),·,·,·,61*,20
COc1ccccc1N(C)S(=O)(=O)c1ccc(C(=O)NCC2CCCCC2)cc1,1,5,-6,53*,12
O=C(Nc1ccc(Cl)c(Cl)c1)N(CCCN1CCOCC1)Cc1cccs1,4,4,-6,40,46*
Cc1cccc(C(=O)OCC(=O)c2ccc3c(c2)NC(=O)CO3)c1,7,5,-3,46,10
